Values joined by “and” are separate entries in the source; they are usually repeats but may differ in a detail not shown here. Equal values may be shown once.
Columns and labels:
[1] = biological target: T1, D(2) dopamine receptor (Homo sapiens, UniProt P14416); experiment: Displacement of [3H]-sulpiride from human D2 receptor expressed in HEK293 cells at 100 nM after 150 mins by liquid scintillation counting method relative to control; assay type: cell-based
[2] = biological target: T2, D(3) dopamine receptor (Homo sapiens, UniProt P35462); experiment: Agonist activity at human D3 receptor expressed in HEK293 cells assessed as inhibition of forskolin-induced cAMP accumulation after 4 hrs by luciferase reporter gene assay; assay type: functional, cell-based
T2 sequence (P35462 whole entry): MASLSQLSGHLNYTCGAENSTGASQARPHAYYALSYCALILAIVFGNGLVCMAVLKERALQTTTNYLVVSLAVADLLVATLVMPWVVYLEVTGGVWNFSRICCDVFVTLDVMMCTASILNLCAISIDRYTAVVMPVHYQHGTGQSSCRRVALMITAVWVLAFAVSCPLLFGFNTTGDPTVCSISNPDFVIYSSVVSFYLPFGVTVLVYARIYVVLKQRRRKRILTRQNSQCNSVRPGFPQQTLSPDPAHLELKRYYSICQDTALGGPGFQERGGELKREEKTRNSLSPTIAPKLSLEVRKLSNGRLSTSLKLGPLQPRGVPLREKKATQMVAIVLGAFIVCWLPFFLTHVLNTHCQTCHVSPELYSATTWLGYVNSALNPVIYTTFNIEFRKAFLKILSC

[3] = species on record: Homo sapiens; experiment: Selectivity ratio of Ki for human D2 receptor expressed in HEK293 cells to Ki for human D3 receptor expressed in HEK293 cells; assay type: cell-based
[4] = biological target: T2, D(3) dopamine receptor; experiment: Potency index, ratio of quinpirole EC50 to compound EC50 for agonist activity at human D3 receptor expressed in HEK293 cells; assay type: functional, cell-based
[5] = biological target: T1, D(2) dopamine receptor; experiment: Displacement of [3H]-sulpiride from human D2 receptor expressed in HEK293 cells after 150 mins by liquid scintillation counting method; assay type: cell-based
In short: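 HEK 293 cells transfected with D2R plasmid, cultured in MEM without then with fetal bovine serum (4 h, 24 h). Seeded overnight, then intact cells incubated with [3H]-sulpiride (2.2 nM) plus compounds for 150 min at 4 °C. Cells were rinsed in ice-cold MEM, lysed in 1% SDS, and counted by liquid scintillation. IC50 from nonlinear dose-response fit; Ki by Cheng-Prusoff.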

[6] = biological target: T2, D(3) dopamine receptor; experiment: Potency index, ratio of N-(4-(4-(2,4-dichlorophenyl)piperazin-1-yl)butyl)-1H-indole-2-carboxamide hydrochloride Ki to compound Ki for displacement of [3H]-sulpiride from human D3 receptor expressed in HEK293 cells; assay type: cell-based
[7] = biological target: T2, D(3) dopamine receptor; experiment: Displacement of [3H]-sulpiride from human D3 receptor expressed in HEK293 cells after 150 mins by liquid scintillation counting method; assay type: cell-based
[8] = biological target: T1, D(2) dopamine receptor; experiment: Displacement of [3H]-sulpiride from human D2 receptor expressed in HEK293 cells at 30 uM after 150 mins by liquid scintillation counting method relative to control; assay type: cell-based
In short: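 HEK 293 cells transiently transfected with D2R plasmid, kept in serum-free MEM for 4 h and then serum-containing MEM for 24 h, seeded and left overnight. Whole cells were incubated with 2.2 nM [3H]-sulpiride plus test compound for 150 min at 4 °C, rinsed with ice-cold MEM, and lysed in 1% SDS. Bound radioactivity was read by liquid scintillation counting.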

T1 sequence (P14416 whole entry): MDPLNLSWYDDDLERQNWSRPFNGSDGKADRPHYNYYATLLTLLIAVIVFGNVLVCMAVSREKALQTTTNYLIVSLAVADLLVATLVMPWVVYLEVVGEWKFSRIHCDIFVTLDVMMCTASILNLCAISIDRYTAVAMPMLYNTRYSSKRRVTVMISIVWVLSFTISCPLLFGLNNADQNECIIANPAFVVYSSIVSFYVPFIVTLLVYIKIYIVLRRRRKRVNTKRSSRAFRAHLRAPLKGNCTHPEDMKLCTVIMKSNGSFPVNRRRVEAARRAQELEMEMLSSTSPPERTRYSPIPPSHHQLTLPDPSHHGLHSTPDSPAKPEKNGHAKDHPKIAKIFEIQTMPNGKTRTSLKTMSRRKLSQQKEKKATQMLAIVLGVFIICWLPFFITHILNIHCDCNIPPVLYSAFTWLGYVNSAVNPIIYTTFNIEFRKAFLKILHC

inhibition [1] | SMILES | other results
64.8% | O=C1c2ccccc2C(=O)N1CCCCN1CCN(c2cccc(Cl)c2)CC1 | 
92.2% | CCN1CCCC1CNC(=O)c1cc(S(N)(=O)=O)ccc1OC (configuration not stated) | 
37.9% and 44% | O=C1c2ccccc2C(=O)N1CCCCN1CCN(c2cccc(C(F)(F)F)c2)CC1 | 
28.7% | O=C1c2ccccc2C(=O)N1CCCCN1CCN(c2ccccc2Cl)CC1 | 
-4.7% | O=C1c2ccccc2C(=O)N1CCCCN1CCN(c2cc(C(F)(F)F)ccc2F)CC1 | 
30.2% | O=C1c2ccccc2C(=O)N1CCCCN1CCN(c2ccc(Cl)cc2Cl)CC1 | 
31.8% | O=C1c2ccccc2C(=O)N1CCCCN1CCN(c2ccccc2F)CC1 | 
 | O=C(NCCCCN1CCN(c2cccc(Cl)c2Cl)CC1)c1cc2ccccc2[nH]1 | EC50 [2]: 0.026 nM
 | O=C(CCCCN1CCN(c2ccccc2F)CC1)Nc1nc2ccccc2s1 | Ratio Ki [3]: 45
10.3% | O=C1c2ccccc2C(=O)N1CCCCN1CCN(c2c(F)cccc2F)CC1 | 
56.1% | O=C1c2ccccc2C(=O)N1CCCCN1CCC(n2c(=O)[nH]c3cc(Cl)ccc32)CC1 | 
17.7% | O=C1c2ccccc2C(=O)N1CCCCN1CCN(c2cccc(F)c2F)CC1 | Ratio EC50 [4]: 199 to 200; Ki [5]: 2160 nM; Ratio Ki [6]: 21; Ki [7]: 19.3 nM; Ratio Ki [3]: 112; EC50 [2]: 0.00048 nM
22.7% | O=C(NCCCCN1CCN(c2ccc(Cl)cc2Cl)CC1)c1cc2ccccc2[nH]1 | Ki [5]: > 23900 nM; inhibition [8]: < 50%
 | O=C(CCCCN1CCN(c2ccc(Cl)cc2Cl)CC1)Nc1nc2ccccc2s1 | Ratio Ki [3]: 63.8
70.3% | O=C1c2ccccc2C(=O)N1CCCCN1CCN(c2cccc(Cl)c2Cl)CC1 | 
-6.3% | O=C1c2ccccc2C(=O)N1CCCCN1CCN(c2ccc(F)cc2)CC1 | 
4.8% | O=C1c2ccccc2C(=O)N1CCCCN1CCN(c2ccc(F)cc2F)CC1 | 
2.8% | O=C1c2ccccc2C(=O)N1CCCCN1CCN(c2ccc(Cl)cc2F)CC1 | 
92.2% | COc1ccccc1C1CCN(CCCCN2C(=O)c3ccccc3C2=O)CC1 | 

From ChEMBL document CHEMBL4257542, “Design, synthesis, and evaluation of bitopic arylpiperazine-phthalimides as selective dopamine D3 receptor agonists” (Medchemcomm, 2018)
